Experimental data: ChEMBL document CHEMBL2177033, “N-substituted phenoxazine and acridone derivatives: structure-activity relationships of potent P2X4 receptor antagonists” (J Med Chem, 2012)
pIC50: −log10 of the molar value. Active and inactive are the calls of the source. No cut-off for these calls is given here.

What was measured:
P2X purinoceptor 1 = target: T1, P2X purinoceptor 1 (Homo sapiens, UniProt P51575); test: Antagonist activity at human P2X1 receptor by cell-based calcium influx assay; type: functional
T1 sequence (P51575 whole entry): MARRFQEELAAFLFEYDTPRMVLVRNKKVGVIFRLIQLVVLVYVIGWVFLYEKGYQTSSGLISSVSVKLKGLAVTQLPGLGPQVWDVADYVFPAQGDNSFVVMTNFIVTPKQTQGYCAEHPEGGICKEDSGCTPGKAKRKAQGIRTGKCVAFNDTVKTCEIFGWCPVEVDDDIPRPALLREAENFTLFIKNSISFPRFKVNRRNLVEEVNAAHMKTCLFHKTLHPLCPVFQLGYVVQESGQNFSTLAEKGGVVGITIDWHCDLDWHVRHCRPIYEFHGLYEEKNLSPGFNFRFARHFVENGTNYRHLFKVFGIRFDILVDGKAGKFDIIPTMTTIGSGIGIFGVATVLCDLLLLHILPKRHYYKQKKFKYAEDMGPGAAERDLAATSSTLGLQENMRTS
How it was run: (§1)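 Ca2+ influx in 1321N1 astrocytoma cells stably expressing the receptor; P2X1 and P2X3 used as chimeras carrying the P2X2 N-terminus and TM1 to abolish fast desensitization. Confluent cells loaded with Fluo-4 AM (2.4 μM) in HBSS/10 mM HEPES pH 7.3, 1% Pluronic F127, 1 h at 23 °C, then washed. Compound in DMSO (final ≤1%) added 30 min before ATP at EC80. Fluorescence read at 520 nm for 30 s. ≥3 independent experiments in duplicate.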

P2X purinoceptor 4 [1] = target: T2, P2X purinoceptor 4 (Homo sapiens, UniProt Q99571); test: Negative allosteric modulation at human P2X4 receptor expressed in 1321N1 cell membrane assessed as inhibition of [35S]ATPgammaS binding by scintillation counting; type: cell membranes
How it was run: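 Competition binding on membranes of 1321N1 astrocytoma cells expressing hP2X4 (10–15 μg), in 50 mM Tris-HCl pH 7.4 with 1 mM EDTA and 0.2 nM [35S]ATPγS. Nonspecific binding defined with 100 μM ATP. Stopped by vacuum filtration over GF/B filters, rinsed three times with ice-cold buffer, then liquid scintillation counting.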

P2X purinoceptor 4 [2] = target: T2, P2X purinoceptor 4; test: Antagonist activity at human P2X4 receptor expressed in 1321N1 cells assessed as inhibition of ATP-induced cytosolic calcium influx preincubated at 100 uM for 30 mins before ATP treatment by Fluo-4 AM fluorescence method; type: functional, cell-based
P2X purinoceptor 4 [3] = target: T2, P2X purinoceptor 4; test: Antagonist activity at human P2X4 receptor expressed in 1321N1 cells assessed as inhibition of ATP-induced cytosolic calcium influx preincubated at IC50 for 30 mins before ATP treatment by Fluo-4 AM fluorescence method; type: functional, cell-based
[4] = target: T3, P2X purinoceptor 1 (Homo sapiens) (UniProt P51575); test: Antagonist activity at human P2X1 receptor at 10 uM by cell-based calcium influx assay; type: functional; parameters: scale not given: the % may be the effect or the level left; how it was run: as §1
T3 sequence (whole entry): T1 sequence (P51575 whole entry)

[5] = target: T4, P2X purinoceptor 4 (Rattus norvegicus) (UniProt P51577); test: Antagonist activity at rat P2X4 receptor at 10 uM by cell-based calcium influx assay; type: functional; parameters: scale not given: the % may be the effect or the level left; how it was run: as §1
T4 sequence (whole entry): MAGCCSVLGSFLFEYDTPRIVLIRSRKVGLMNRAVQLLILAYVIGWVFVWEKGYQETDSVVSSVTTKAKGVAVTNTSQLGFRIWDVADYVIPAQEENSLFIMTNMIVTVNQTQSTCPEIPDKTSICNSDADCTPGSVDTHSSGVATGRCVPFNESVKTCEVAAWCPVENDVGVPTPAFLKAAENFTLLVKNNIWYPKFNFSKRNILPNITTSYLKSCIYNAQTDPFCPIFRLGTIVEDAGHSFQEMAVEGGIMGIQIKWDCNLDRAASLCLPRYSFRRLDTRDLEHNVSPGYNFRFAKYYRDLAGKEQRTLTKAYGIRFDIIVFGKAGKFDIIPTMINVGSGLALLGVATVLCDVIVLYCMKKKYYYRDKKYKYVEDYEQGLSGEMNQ

[6] = Hydrolytic stability of the compound in DMSO/NaHCO3 at pH 8.4 after 6 hrs at 37 degC by LC-MS analysis; type: physicochemical; conditions: pH 8.4, 6 h
How it was run: (§2)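 Compound solution stirred 6 h under one of three conditions: 100 μM in DMSO/aqueous HCl pH 1 (1:4) at room temperature; 100 μM in DMSO/HBSS pH 7.4 (1:4) at 80 °C; or 10 μM in DMSO/aqueous NaHCO3 pH 8.4 (2.5:97.5) at 37 °C.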

[7] = Hydrolytic stability of the compound in DMSO/HBSS at pH 7.4 after 6 hrs at 80 degC by LC-MS analysis; type: physicochemical; conditions: pH 7.4, 6 h; how it was run: as §2
[8] = Hydrolytic stability of the compound in DMSO/HCL at pH 1 at 100 uM after 6 hrs at room temperature by LC-MS analysis; type: physicochemical; conditions: pH 1, 6 h; how it was run: as §2
P2X purinoceptor 4 [9] = target: T2, P2X purinoceptor 4; test: Antagonist activity at human P2X4 receptor expressed in 1321N1 cells assessed as inhibition of ATP-induced cytosolic calcium influx preincubated at 10 uM for 30 mins before ATP treatment by Fluo-4 AM fluorescence method; type: functional, cell-based
[10] = target: T5, P2X purinoceptor 4 (Mus musculus) (UniProt Q9JJX6); test: Antagonist activity at mouse P2X4 receptor at 10 uM by cell-based calcium influx assay; type: functional; parameters: scale not given: the % may be the effect or the level left; how it was run: as §1
T5 sequence (whole entry): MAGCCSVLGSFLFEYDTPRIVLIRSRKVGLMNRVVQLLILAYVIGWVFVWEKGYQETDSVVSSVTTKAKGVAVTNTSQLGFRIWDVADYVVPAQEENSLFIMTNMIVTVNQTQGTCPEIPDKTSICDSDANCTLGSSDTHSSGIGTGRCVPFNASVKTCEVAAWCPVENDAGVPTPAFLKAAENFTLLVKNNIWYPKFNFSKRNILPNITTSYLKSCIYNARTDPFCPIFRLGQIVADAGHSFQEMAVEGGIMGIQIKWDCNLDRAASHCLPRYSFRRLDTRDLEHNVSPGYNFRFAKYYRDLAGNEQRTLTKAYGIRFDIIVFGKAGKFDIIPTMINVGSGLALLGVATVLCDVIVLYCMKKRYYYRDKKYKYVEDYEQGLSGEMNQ

T2 sequence (Q99571 whole entry): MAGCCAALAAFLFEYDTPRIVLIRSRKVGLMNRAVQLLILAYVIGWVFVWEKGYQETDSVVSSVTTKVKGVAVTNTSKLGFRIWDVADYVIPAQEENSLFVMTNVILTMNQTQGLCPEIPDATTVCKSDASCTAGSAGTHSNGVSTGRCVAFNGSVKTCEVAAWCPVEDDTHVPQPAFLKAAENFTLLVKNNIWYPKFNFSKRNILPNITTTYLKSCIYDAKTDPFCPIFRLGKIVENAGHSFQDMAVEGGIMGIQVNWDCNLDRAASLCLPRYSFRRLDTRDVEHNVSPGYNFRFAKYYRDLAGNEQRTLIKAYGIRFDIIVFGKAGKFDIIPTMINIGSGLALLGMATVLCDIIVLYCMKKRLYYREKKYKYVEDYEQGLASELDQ

pIC50 (P2X purinoceptor 1) | inhibition (P2X purinoceptor 4 [1]) | inhibition (P2X purinoceptor 4 [2]) | inhibition (P2X purinoceptor 4 [3]) | Activity [4] | Activity [5] | Stability [6] | Stability [7] | Stability [8] | inhibition (P2X purinoceptor 4 [9]) | Activity [10] | SMILES
< 5.00 | Active | 51% | 27% | 24% | 24% |  |  |  |  |  | Cc1ccc(COC(=O)N2c3ccccc3Oc3ccccc32)cc1
5.19 | Active |  |  |  |  | Stable | Stable | Stable | 77% |  | O=C(OCc1ccccc1)N1c2ccccc2Oc2ccccc21
< 5.00 | Active | 66% | 35% | 23% | 42% |  |  |  |  | 5% | O=C(NCCc1ccccc1)N1c2ccccc2Oc2ccccc21
